Source: ChEMBL document CHEMBL4837193 (Eur J Med Chem, 2021)
Values belong to the compound of their own block, whether it stands above or below them.

Key:
[1] = test system: HeLa; assay: Antiproliferative activity against human HeLa cells assessed as cell growth inhibition after 48 hrs by MTT assay; type: functional, cell-based
Method in brief: (§1)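 Cells grown at 37 °C with CO2 in RPMI-1640 or DMEM plus 10% FBS. Seeded at 2 × 10³ per well, attached 24 h, then medium changed. Compound exposure 48 h at 37 °C, DMSO 0.1% as vehicle. MTT added and incubated a further 4 h. Crystals dissolved, absorbance read at 570 nm. IC50 from curve fitting, mean ± SD of three independent experiments.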

[2] = test system: HCT-116; assay: Antiproliferative activity against human HCT-116 cells assessed as cell growth inhibition after 48 hrs by MTT assay; type: functional, cell-based; settings: HCT-116, 48 h; method in brief: as §1
[3] = test system: HEK293; assay: Antiproliferative activity against human HEK293 cells assessed as cell growth inhibition after 48 hrs by MTT assay; type: cell-based; settings: HEK293, 48 h; method in brief: as §1
[4] = test system: HT-29; assay: Antiproliferative activity against human HT29 cells assessed as cell growth inhibition after 48 hrs by MTT assay; type: functional, cell-based; settings: HT-29, 48 h
[5] = test system: A549; assay: Antiproliferative activity against human A549 cells assessed as cell growth inhibition after 48 hrs by MTT assay; type: functional, cell-based; settings: A549, 48 h; method in brief: as §1
[6] = biological target: Tubulin (Homo sapiens) (UniProt P68371+Q9H4B7+P0DPH7+P68366+Q13509+Q71U36+P04350+Q3ZCM7+P07437+P68363+Q9BQE3+Q6PEY2+Q13885+Q9BVA1+Q9BUF5); assay: Inhibition of tubulin polymerization (unknown origin) at 10 uM measured after 30 mins every 1 min for 20 mins by spectrophotometric method; type: protein-complex assay
Method in brief: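 Tubulin at 2 mg/mL in PEM buffer (100 mM PIPES pH 6.9, 1 mM MgCl2, 1 mM EGTA, 5% glycerol) preincubated on ice with compound or DMSO, then GTP added. After 0.5 h, A340 read every 1 min for 20 min at 37 °C. Plateau values used. Single-point inhibition at 10 µM; IC50 is the concentration halving polymerization at 20 min, mean ± SD of three experiments.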

[7] = test system: HepG2; assay: Antiproliferative activity against human HepG2 cells assessed as cell growth inhibition after 48 hrs by MTT assay; type: functional, cell-based; settings: HepG2, 48 h; method in brief: as §1
[8] = test system: T47D; assay: Antiproliferative activity against human T47D cells assessed as cell growth inhibition after 48 hrs by MTT assay; type: functional, cell-based
[9] = biological target: Tubulin; assay: Inhibition of tubulin polymerization (unknown origin) measured afer 30 mins every 1 min for 20 mins by spectrophotometric method; type: protein-complex assay, Homo sapiens
Method in brief: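 Tubulin at 2 mg/mL in PEM buffer (100 mM PIPES pH 6.9, 1 mM MgCl2, 1 mM EGTA, 5% glycerol) preincubated on ice with compound or DMSO, then GTP added. After 0.5 h, A340 read every 1 min for 20 min at 37 °C. Plateau values used.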

IC50 [1]: > 30 µM
Structure (SMILES): COc1ccc(-c2ccnc3nc(-c4cc(OC)c(OC)c(OC)c4)nn23)cc1

IC50 [1]: > 30 µM
Structure (SMILES): COc1cc(-c2nc3nccc(-c4ccc([N+](=O)[O-])cc4)n3n2)cc(OC)c1OC

IC50 [1]: > 30 µM
Structure (SMILES): COc1cc(-c2nc3nccc(-c4ccc(C(F)(F)F)cc4)n3n2)cc(OC)c1OC

IC50 [1]: > 30 µM
Structure (SMILES): COc1cc(-c2nc3nccc(-c4cccnc4)n3n2)cc(OC)c1OC

IC50 [1]: > 30 µM
Structure (SMILES): COc1cc(-c2nc3nccc(-c4ccc(C)cc4)n3n2)cc(OC)c1OC

IC50 [1]: 29.9 µM
Structure (SMILES): COc1cc(-c2nc3nccc(-c4ccc(N)cc4)n3n2)cc(OC)c1OC

Continued, compound first:

Structure (SMILES): COc1cc(-c2nc3nccc(-c4cc(Cl)c(NC(C)=O)c(Cl)c4)n3n2)cc(OC)c1OC
IC50 [1]: > 30 µM

Structure (SMILES): COc1ccc(-c2nc3nccc(-c4cc(OC)c(OC)c(OC)c4)n3n2)cc1NC(C)=O
IC50 [2]: 22.4 µM
IC50 [3]: 82.1 µM
IC50 [4]: 1.66 µM
IC50 [5]: 34.6 µM
inhibition [6]: 16%
IC50 [7]: > 100 µM
IC50 [1]: 0.28 µM
IC50 [8]: 5.67 µM

Structure (SMILES): COc1ccc(/C=C\c2cc(OC)c(OC)c(OC)c2)cc1O [COMBRETASTATIN A4]
IC50 [7]: 5.29 µM
IC50 [8]: 0.027 µM

Structure (SMILES): COc1ccc(-c2ccnc3nc(-c4cc(OC)c(OC)c(OC)c4)nn23)cc1F
IC50 [1]: > 30 µM

Structure (SMILES): COc1cc(-c2nc3nccc(-c4cccc5ccccc45)n3n2)cc(OC)c1OC
IC50 [1]: 28.6 µM

Structure (SMILES): COc1ccc(-c2nc3nccc(-c4cc(OC)c(OC)c(OC)c4)n3n2)cc1N
IC50 [2]: > 100 µM
IC50 [3]: > 100 µM
IC50 [4]: 83 µM
IC50 [5]: 18.9 µM
inhibition [6]: 49%
IC50 [7]: 21.1 µM
IC50 [9]: 12.2 µM
IC50 [1]: 0.11 µM
IC50 [8]: 6.51 µM

Structure (SMILES): COc1ccc(-c2ccnc3nc(-c4cc(OC)c(OC)c(OC)c4)nn23)cc1OC
IC50 [1]: > 30 µM

Structure (SMILES): COc1cc(-c2nc3nccc(-c4cc5ccccc5oc4=O)n3n2)cc(OC)c1OC
IC50 [1]: > 30 µM
